In ChEMBL document CHEMBL4145615, “Indolyl Azaspiroketal Mannich Bases Are Potent Antimycobacterial Agents with Selective Membrane Permeabilizing Effects and in Vivo Activity” (J Med Chem, 2018):
Converted amounts (≈) assume the structure as drawn.

What was measured:
[1] = tested on: Vero C1008; experiment: Cytotoxicity against African green monkey Vero E6 cells assessed as cell growth inhibition after 48 hrs by celltitre 96 aqueous one-based assay; conditions: Chlorocebus sabaeus, Vero C1008, 48 h
[2] = Hemolytic activity against human RBC after 1 hr; assay type: ADME, cell-based, Erythrocyte; conditions: red blood cells (erythrocytes)
Summary of the method: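 Human red blood cells were exposed to the test compound at a range of concentrations in phosphate-buffered saline for 1 h at 37°C. Hemolysis was referenced to 2% Triton X-100, taken as 100% hemolysis. The value reported is the concentration that lyses 50% of RBCs.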

[3] = tested on: Mycobacterium tuberculosis; experiment: Antimycobacterial activity against Mycobacterium tuberculosis H37Rv ATCC 27294 after 7 days by broth dilution method; assay type: functional; conditions: H37Rv ATCC 27294, 168 h
[4] = Cmax in CD1 mouse at 25 mg/kg, po administered as single dose by LC/MS-MS analysis; assay type: ADME, organism-based; set-up: dose 25 mg/kg, route oral; conditions: in vivo
Summary of the method: (§1)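 Uninfected CD-1 mice (n=2 per compound), single oral dose 25 mg/kg as a solution in 5% DMA/65% PEG300/30% D5W. Blood taken at 30 min, 1, 3, 5 h and plasma separated by centrifugation. Lungs taken at 5 h and homogenized in ~5 volumes PBS. Levels measured by LC/MS-MS after acetonitrile/methanol protein precipitation with verapamil internal standard. AUC and Cmax calculated from mean concentrations.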

[5] = tested on: Mycobacterium tuberculosis; experiment: Bactericidal activity against Mycobacterium tuberculosis H37Rv ATCC 27294 assessed as 1000 fold reduction in CFU after 7 days; assay type: functional; conditions: H37Rv ATCC 27294, 168 h, read-out: MBC99.9
Summary of the method: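 BCG ran 5 days at 37°C, 110 rpm; H37Rv ran 7 days at 37°C, 80 rpm. CFU counted on 7H10 agar. MBC99.9 is the 1000-fold CFU reduction versus inoculum at time zero. Average of 2 or more determinations.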

[6] = tested on: Mycobacterium tuberculosis; experiment: Loebicidal activity against nutrient-starved nongrowing Mycobacterium tuberculosis H37Rv ATCC 27294 assessed as 1000 fold reduction in CFU after 7 days; assay type: functional
Summary of the method: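 Mtb H37Rv nutrient-starved, non-growing bacilli prepared from a roller-bottle culture. 1 mL at OD600 = 0.05 exposed to a range of concentrations for 7 days at 37°C, 80 rpm. CFU counted on 7H10 agar. LCC99.9 is the 1000-fold reduction versus drug-free inoculum at time zero.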

[7] = tested on: Mus musculus; experiment: AUC in CD1 mouse at 25 mg/kg, po administered as single dose by LC/MS-MS analysis; assay type: ADME, organism-based; conditions: in vivo; summary of the method: as §1
[8] = tested on: Mus musculus; experiment: Toxicity in CD1 mouse at 25 mg/kg, po administered as single dose by LC/MS-MS analysis; assay type: organism-based; conditions: in vivo
Summary of the method: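 Uninfected CD-1 mice (n=2 per compound) received a single oral 25 mg/kg dose as a solution in 5% DMA/65% PEG300/30% D5W. Tail-bleed blood was taken at 30 min, 1, 3 and 5 h and spun to plasma. Lungs were taken at 5 h and homogenized in about 5 volumes of PBS. Samples were acetonitrile/methanol-precipitated with verapamil internal standard and quantified by LC-MS/MS against standard curves in drug-free CD1 plasma.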

[9] = Drug uptake in lungs of CD1 mouse at 25 mg/kg, po administered as single dose measured at 5 hrs post dose by LC/MS-MS analysis; assay type: ADME, organism-based; conditions: lung, read-out: Drug uptake; summary of the method: as §1
[10] = tested on: Lipid bilayer
[11] = tested on: Mycobacterium tuberculosis; experiment: Bactericidal activity against Mycobacterium tuberculosis H37Rv ATCC 27294 after 5 days; assay type: functional; conditions: H37Rv ATCC 27294, 120 h, read-out: MBC99.9
[12] = Plasma concentration in CD1 mouse at 25 mg/kg, po administered as single dose measured at 5 hrs post dose by LC/MS-MS analysis; assay type: ADME, organism-based; summary of the method: as §1
[13] = Ratio of drug level in CD1 mouse lung to plasma at 25 mg/kg, po administered as single dose measured at 5 hrs post dose by LC/MS-MS analysis; assay type: ADME, organism-based
Summary of the method: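 Blood taken at 30 min, 1, 3, 5 h and plasma separated by centrifugation. Lungs taken at 5 h and homogenized in ~5 volumes PBS. Levels measured by LC/MS-MS after acetonitrile/methanol protein precipitation with verapamil internal standard. AUC and Cmax calculated from mean concentrations.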

[14] = Half life in rat liver microsomes at 1 uM preincubated for 5 mins followed by NADPH addition measure up to 45 mins by LC-MS analysis; assay type: ADME, microsome; conditions: 0.75 h
Summary of the method: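 Male rat liver microsomes, incubated 45 min at 37°C. Half-life reported as mean ± SD.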

[15] = Selectivity index, ratio of IC50 for African green monkey Vero E6 cells to MIC50 for Mycobacterium bovis BCG ATCC 35734; assay type: toxicity, Vero C1008; conditions: read-out: Selectivity Index
[16] = tested on: Mus musculus; experiment: Acute toxicity in BALB/c mouse at 100 mg/kg administered via oral gavage for 3 days measured over 7 days; assay type: organism-based; conditions: in vivo, 168 h
Summary of the method: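 BALB/c mice, 3 per group, oral gavage at 100 mg/kg in 200 μL of equal volumes PEG400 and 5% glucose. Dosed on three consecutive days, then monitored 7 days. Euthanized by CO2 and examined for gross pathological changes.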

[17] = Drug uptake in lung of Mycobacterium tuberculosis H37Rv infected BALB/c mouse at 100 mg/kg administered 6 days per week for 4 weeks via oral gavage; assay type: ADME, organism-based; conditions: in vivo, read-out: Drug uptake

Structure (SMILES)	IC50 [1]	HC50 at 1 h [2]	other results
COc1ccc2c(CN3CCC4(CC3)OCCCO4)cn(CCCCc3ccccc3)c2c1	21 µM	> 300 µM	
CCCCCCCCn1cc(CN2CCC3(CC2)OCCCO3)c2cccc([N+](=O)[O-])c21	49 µM	> 300 µM	
CCCCCCCCn1cc(CN2CCCCC2)c2ccc([N+](=O)[O-])cc21	23 µM		
COc1ccc2c(CN3CCC4(CC3)OCCCO4)cn(CCCOc3ccccc3)c2c1		> 300 µM	
CCCCCCCCn1cc(CN2CCC3(CC2)OCCCO3)c2ccc(OCc3ccccc3)cc21	27 µM	> 300 µM	
CCCCCCCCn1cc(CN2CCCCC2)c2ccc(OC(C)C)cc21	26 µM		
CCCCCCCCn1cc(CNCC2CC3CC3C2)c2ccc(OC)cc21 (configuration not stated)	10 µM	33 µM	
CCCCCCCCn1cc(CN2CCCCC2)c2ccc(C#N)cc21	22 µM		
CCCCCCCCn1cc(CNC2CCC3(CC2)OCCO3)c2ccc(OC)cc21	22 µM	207 µM	
CCCCCCCCn1cc(CN2CCC3(CC2)OCCO3)c2ccc([N+](=O)[O-])cc21	62 µM	> 300 µM	
CCCCCCCCn1cc(CN2CCC3(CC2)OCCCS3)c2ccc(OC)cc21	39 µM	> 300 µM	MIC50 [3]: 0.5 µM (≈ 0.222 µg/mL); MIC90 [3]: 0.8 µM (≈ 0.356 µg/mL); Cmax [4]: 60.6 ng/mL; MBC [5]: 3.2 µM (≈ 1.42 µg/mL); LCC99.9 [6]: <18 µM; AUC [7]: 224 ng·h/mL; Activity [8]: Non-Toxic; concentration at 5 h [9]: 1600 ng/g; ΔTm [10]: 4 °C; MBC [11]: 3.2 µM (≈ 1.42 µg/mL); concentration at 5 h [12]: 55.2 ng/mL; Kp at 5 h [13]: 28.9; t1/2 [14]: 32.9 min
CCCCCCCCn1cc(CN2CCC3(CC2)SCCCS3)c2ccc(OC)cc21	152 µM	> 300 µM	MIC50 [3]: 0.5 µM (≈ 0.23 µg/mL); MIC90 [3]: 0.78 µM (≈ 0.359 µg/mL)
CCCCCCCCn1cc(CN2CCC3(CC2)OCCO3)c2ccc(C#N)cc21	59 µM	> 300 µM	
CCCCCCCCn1ccc2cc(OCCCN3CCCCCC3)ccc21	34 µM		ΔTm [10]: 1 °C
CCCCCCCCn1cc(CNC2Cc3ccccc3C2)c2ccc(OC)cc21	24 µM		selectivity ratio [15]: 6
CCCCCCCCn1cc(CNCC2CCC3CC3C2)c2ccc(OC)cc21 (configuration not stated)	20 µM		selectivity ratio [15]: 13
CCCCCCCCn1cc(CNCC2CCC3(CCCC3)O2)c2ccc(OC)cc21 (configuration not stated)	21 µM		selectivity ratio [15]: 12
COc1ccc2c(CN3CCC4(CC3)OCCCO4)cn(CCCOc3ccc(F)cc3)c2c1		> 300 µM	
CCCCCCCCn1cc(CN2CCC3(CC2)OC[C@@H](C)O3)c2ccc(OC)cc21	37 µM	75 µM	
COc1ccc(OCCCn2cc(CN3CCC4(CC3)OCCCO4)c3ccc(OC)cc32)cc1	46 µM	> 300 µM	
CCCCCCCCn1cc(CN2CCC3(CC2)OC(C)C(C)O3)c2ccc(OC)cc21 (configuration not stated)	34 µM	76 µM	selectivity ratio [15]: 49
CCCCCCCCn1cc(CN2CCCC3(CC2)OCCS3)c2ccc(OC)cc21 (configuration not stated)	35 µM	> 300 µM	
COc1ccc2c(CN3CCC4(CC3)OCCCO4)cn(CCCOc3ccc(C)cc3)c2c1		> 300 µM	
COc1ccc2c(CN3CCCCC3)cn(CCCc3ccccc3)c2c1	43 µM		
CCCCCCCCn1cc(CN2CCC3(CC2)OCCS3)c2ccc(OC)cc21	64 µM	> 300 µM	MIC50 [3]: 0.6 µM (≈ 0.258 µg/mL); MIC90 [3]: 0.95 µM (≈ 0.409 µg/mL); ΔTm [10]: 4 °C

Structure (SMILES)	IC50 [1]	HC50 at 1 h [2]	other results
CCCCCCCCn1cc(CN2CC(c3ccccc3)C2)c2ccc(OC)cc21	44 µM	> 300 µM	
CCCCCCCCn1ccc2ccc(OCCCN3CCCCCC3)cc21	33 µM		
CCCCCCCCn1cc(CN2CCC3(CC2)OCCCO3)c2ccc(OCCC)cc21	29 µM	27 µM	
CCCCCCCCn1cc(CN2CCC3(CC2)OC[C@H](C)O3)c2ccc(OC)cc21	34 µM	51 µM	
CCCCCCCCn1cc(CN2CCOC3(CCCOC3)C2)c2ccc(OC)cc21 (configuration not stated)	> 500 µM	> 300 µM	selectivity ratio [15]: > 278
CCCCCCCCn1cc(CN2CCC3(CCN(Cc4ccccc4)CC3)CC2)c2ccc(OC)cc21	14 µM	69 µM	
CCCCCCCCn1cc(CN2CCC3(CC2)SCCS3)c2ccc(OC)cc21	> 200 µM	> 300 µM	MIC50 [3]: 0.7 µM (≈ 0.313 µg/mL); MIC90 [3]: 1.1 µM (≈ 0.491 µg/mL); selectivity ratio [15]: > 400; ΔTm [10]: 4 °C
CCCCCCCCn1cc(CN2CCC3(CC2)OCCO3)c2ccc(OCc3ccccc3)cc21	36 µM	> 300 µM	
CCCCCCCCn1cc(CN2CCC3(CC2)OCCCO3)c2ccc(C#N)cc21	22 µM	> 300 µM	
CCCCCCCCn1cc(CN2CCC3(CC2)OCCO3)c2ccc(OC(C)C)cc21	41 µM	56 µM	
COc1ccc2c(CN3CCC4(CC3)OCCCO4)cn(CCCOc3ccc(C)c(C)c3)c2c1		> 300 µM	
CCCCCCCCn1cc(CNCC2CC3CCC2C3)c2ccc(OC)cc21 (configuration not stated)	10 µM	19 µM	
CCCCCCCCn1cc(CN2CCC3(CC2)OCCCO3)c2ccc(OC)cc21	29 µM	64 µM	MIC50 [3]: 0.44 µM (≈ 0.189 µg/mL); MIC90 [3]: 0.76 µM (≈ 0.326 µg/mL); Cmax [4]: 64.8 ng/mL; MBC [5]: 3.2 µM (≈ 1.37 µg/mL); LCC99 [6]: 18 µM; Activity [16]: Non-Toxic; AUC [7]: 282 ng·h/mL; Activity [8]: Non-Toxic; ΔTm [10]: 4 °C; concentration [17]: 3000 nM; MBC [11]: 3.2 µM (≈ 1.37 µg/mL); concentration at 5 h [12]: 58.5 ng/mL; t1/2 [14]: 27.7 min
CCCCCCCCn1cc(CN2CCC3(CC2)OCCO3)c2ccc(OCCC)cc21	29 µM	31 µM	
COc1ccc(CCCn2cc(CN3CCC4(CC3)OCCO4)c3ccc(OC)cc32)cc1	31 µM		
CCCCCCCCn1cc(CN2CCC3(C=Cc4ccccc43)CC2)c2ccc(OC)cc21	44 µM	> 300 µM	selectivity ratio [15]: 44
CCCCCCCCn1cc(CN2CCC3(CCO3)CC2)c2ccc(OC)cc21	31 µM	88 µM	selectivity ratio [15]: 16
CCCCCCCCn1cc(CN2CCC3(CC2)OCCCO3)c2ccc(OC(C)C)cc21	20 µM	29 µM	
CCCCCCCCn1cc(CN2CCC3(CC2)OCCCO3)c2ccc([N+](=O)[O-])cc21	28 µM	> 300 µM	
CCCCCCCCn1cc(CN2CCCC3(CC2)OCCCS3)c2ccc(OC)cc21 (configuration not stated)	34 µM	132 µM	
CCCCCCCCn1cc(CN2CCC3(CCc4ccccc43)CC2)c2ccc(OC)cc21	31 µM	> 300 µM	selectivity ratio [15]: 31
COc1ccc2c(CN3CCC4(CC3)OCCCO4)cn(CCCOCc3ccccc3)c2c1	54 µM		
COc1ccc2c(CN3CCC4(CC3)OCCO4)cn(CCCc3ccccc3)c2c1	35 µM		
CCCCCCCCn1cc(CN2[C@H]3CCC[C@@H]2CCC3)c2ccc(OC)cc21	31 µM	109 µM	selectivity ratio [15]: 8
